Experimental data: ChEMBL document CHEMBL1137312, “Design and synthesis of a novel photoaffinity ligand for the dopamine and serotonin transporters based on 2beta-carbomethoxy-3beta-biphenyltropane” (J Med Chem, 2006)
The source made the active and inactive calls. The rule behind the calls is not given here.

Assays:
[1] = molecular target: Sodium-dependent dopamine transporter (Rattus norvegicus, UniProt P23977); assay: Displacement of [3H]WIN-35428 from DAT in rat striatal membrane; type: cell membranes, Striatum
Procedure, shortened: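 Competition binding against [3H]WIN 35 428 in rat striatal membranes. Ligand was used as free base, freshly prepared and kept in the dark. Ki from at least three independent experiments, each in triplicate. Values are mean ± SEM.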

[2] = molecular target: Sodium-dependent serotonin transporter (Rattus norvegicus, UniProt P31652); assay: Displacement of [3H]citaloporam from SERT in rat brain; type: tissue-based
Procedure, shortened: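 Competition binding against [3H]citalopram in rat brain stem or midbrain membranes. Ligand was used as free base, freshly prepared and kept in the dark. Ki from at least three independent experiments, each in triplicate. Values are mean ± SEM.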

[3] = molecular target: Sodium-dependent serotonin transporter (Homo sapiens) (UniProt P31645); assay: Photo labeling activity at human SERT expressed in HEK293 cells; type: cell-based; settings: tested as the 125I-labelled form
Procedure, shortened: (§1)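 HEK 293 cells expressing hDAT or hSERT were photolabeled with [125I] azido ligand (specific activity about 2000 mCi/µmol, radiochemical purity 99%). Cells were solubilized and lysates immunoprecipitated with DAT- or SERT-specific antisera. Read-out was SDS-PAGE and autoradiography, detecting labeled protein bands of 80 or 66 kDa.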

[4] = molecular target: Sodium-dependent dopamine transporter (Homo sapiens) (UniProt Q01959); assay: Photo labeling activity at human DAT expressed in HEK293 cells in the presence of (-)cocaine; type: cell-based; settings: tested as the 125I-labelled form
Procedure, shortened: (§2)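 Cocaine-protection version of the photolabeling. HEK 293 cells expressing hDAT or hSERT were photolabeled with [125I] azido ligand in the presence of 10 µM (-)cocaine. Cells were solubilized and immunoprecipitated with transporter-specific antisera. Read-out was SDS-PAGE and autoradiography.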

[5] = molecular target: Sodium-dependent serotonin transporter (Homo sapiens) (UniProt P31645); assay: Photo labeling activity at human SERT expressed in HEK293 cells in the presence of (-)cocaine; type: cell-based; settings: tested as the 125I-labelled form; procedure, shortened: as §2
[6] = molecular target: Sodium-dependent dopamine transporter (Homo sapiens) (UniProt Q01959); assay: Photo labeling activity at human DAT expressed in HEK293 cells; type: cell-based; settings: tested as the 125I-labelled form; procedure, shortened: as §1

Sequence of Sodium-dependent serotonin transporter (P31652 whole entry): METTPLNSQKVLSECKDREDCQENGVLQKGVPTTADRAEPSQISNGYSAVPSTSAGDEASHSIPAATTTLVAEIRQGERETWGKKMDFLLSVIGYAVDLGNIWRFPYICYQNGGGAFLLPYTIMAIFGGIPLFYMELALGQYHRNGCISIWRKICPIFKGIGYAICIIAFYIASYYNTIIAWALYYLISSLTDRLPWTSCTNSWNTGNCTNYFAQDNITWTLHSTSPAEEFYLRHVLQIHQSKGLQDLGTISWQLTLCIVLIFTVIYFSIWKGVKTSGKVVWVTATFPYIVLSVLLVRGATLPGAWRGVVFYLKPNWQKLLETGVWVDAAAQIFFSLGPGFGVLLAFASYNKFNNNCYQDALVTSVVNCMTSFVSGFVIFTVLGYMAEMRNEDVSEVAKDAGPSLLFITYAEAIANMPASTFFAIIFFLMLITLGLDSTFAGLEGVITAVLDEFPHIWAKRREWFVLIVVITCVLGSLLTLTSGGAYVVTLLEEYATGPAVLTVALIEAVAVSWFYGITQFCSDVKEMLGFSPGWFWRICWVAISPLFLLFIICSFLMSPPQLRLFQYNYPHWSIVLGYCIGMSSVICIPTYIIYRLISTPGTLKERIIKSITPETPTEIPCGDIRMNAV
Sequence of Sodium-dependent dopamine transporter (P23977 whole entry): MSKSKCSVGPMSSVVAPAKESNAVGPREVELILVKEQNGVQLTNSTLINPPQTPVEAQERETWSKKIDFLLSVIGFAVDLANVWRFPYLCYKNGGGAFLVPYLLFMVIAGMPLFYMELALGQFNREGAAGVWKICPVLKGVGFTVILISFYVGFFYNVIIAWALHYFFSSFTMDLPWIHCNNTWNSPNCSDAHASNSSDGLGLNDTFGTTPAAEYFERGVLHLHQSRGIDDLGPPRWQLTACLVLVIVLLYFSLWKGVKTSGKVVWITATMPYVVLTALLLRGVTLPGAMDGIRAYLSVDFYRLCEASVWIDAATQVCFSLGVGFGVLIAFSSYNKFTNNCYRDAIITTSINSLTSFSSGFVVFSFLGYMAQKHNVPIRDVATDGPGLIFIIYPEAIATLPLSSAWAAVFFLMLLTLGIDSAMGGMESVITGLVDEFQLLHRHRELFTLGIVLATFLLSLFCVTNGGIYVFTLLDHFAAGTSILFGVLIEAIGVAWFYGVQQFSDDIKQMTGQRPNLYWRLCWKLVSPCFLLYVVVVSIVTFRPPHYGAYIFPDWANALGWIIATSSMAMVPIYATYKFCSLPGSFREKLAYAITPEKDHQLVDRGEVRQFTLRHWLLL
Sequence of Sodium-dependent dopamine transporter (Homo sapiens) (Q01959 whole entry): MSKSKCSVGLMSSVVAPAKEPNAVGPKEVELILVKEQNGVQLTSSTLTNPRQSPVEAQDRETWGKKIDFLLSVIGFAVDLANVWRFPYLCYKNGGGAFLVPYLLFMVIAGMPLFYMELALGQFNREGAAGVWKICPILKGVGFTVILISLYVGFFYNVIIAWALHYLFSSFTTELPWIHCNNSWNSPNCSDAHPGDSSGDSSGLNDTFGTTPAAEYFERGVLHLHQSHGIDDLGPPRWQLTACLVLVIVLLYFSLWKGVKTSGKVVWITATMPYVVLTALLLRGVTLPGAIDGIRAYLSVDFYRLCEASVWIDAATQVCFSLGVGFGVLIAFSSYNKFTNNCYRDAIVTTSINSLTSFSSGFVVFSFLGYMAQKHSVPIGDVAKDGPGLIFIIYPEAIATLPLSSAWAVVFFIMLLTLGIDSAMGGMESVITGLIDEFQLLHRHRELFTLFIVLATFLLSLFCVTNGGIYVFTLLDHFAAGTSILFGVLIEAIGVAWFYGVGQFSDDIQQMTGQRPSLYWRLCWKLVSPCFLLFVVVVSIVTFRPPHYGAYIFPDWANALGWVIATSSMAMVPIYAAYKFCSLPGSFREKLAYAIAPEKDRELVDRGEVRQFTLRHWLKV
Sequence of Sodium-dependent serotonin transporter (Homo sapiens) (P31645 whole entry, looked up): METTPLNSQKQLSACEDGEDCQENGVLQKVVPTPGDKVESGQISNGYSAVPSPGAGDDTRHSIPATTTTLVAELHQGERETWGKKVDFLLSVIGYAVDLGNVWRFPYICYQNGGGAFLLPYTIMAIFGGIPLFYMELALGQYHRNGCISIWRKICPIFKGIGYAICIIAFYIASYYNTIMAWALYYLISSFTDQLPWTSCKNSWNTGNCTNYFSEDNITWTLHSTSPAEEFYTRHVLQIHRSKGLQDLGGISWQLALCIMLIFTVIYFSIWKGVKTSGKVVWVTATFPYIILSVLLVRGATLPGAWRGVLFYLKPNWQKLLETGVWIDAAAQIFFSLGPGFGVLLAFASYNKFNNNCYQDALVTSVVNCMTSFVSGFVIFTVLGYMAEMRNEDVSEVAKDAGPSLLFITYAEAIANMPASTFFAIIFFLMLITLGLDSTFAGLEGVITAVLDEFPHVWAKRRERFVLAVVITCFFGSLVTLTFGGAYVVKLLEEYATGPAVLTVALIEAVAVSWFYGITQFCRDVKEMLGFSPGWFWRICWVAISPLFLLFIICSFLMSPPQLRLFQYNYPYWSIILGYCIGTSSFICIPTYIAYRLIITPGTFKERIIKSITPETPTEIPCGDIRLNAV

Row | SMILES | Ki [1] [nM] | Ki [2] [nM] | Activity [3] | Activity [4] | Activity [5] | Activity [6]
1 | COC(=O)[C@@H]1C2CCC(C[C@@H]1c1ccc(-c3ccc(N)c(I)c3)cc1)N2C (some centres undefined) | 134 | 8.82 |  |  |  | 
2 | COC(=O)[C@@H]1C2CCC(C[C@@H]1c1ccc(-c3ccc([N+](=O)[O-])cc3)cc1)N2C (some centres undefined) | 5.03 | 51 |  |  |  | 
3 | COC(=O)[C@@H]1C2CCC(C[C@@H]1c1ccc(-c3ccc(N)cc3)cc1)N2C (some centres undefined) | 12.9 | 1070 |  |  |  | 
4 | COC(=O)[C@@H]1C2CCC(C[C@@H]1c1ccc(Br)cc1)N2C (some centres undefined) | 0.42 | 4.1 |  |  |  | 
5 | COC(=O)[C@@H]1C2CCC(C[C@@H]1c1ccc(-c3ccc(N=[N+]=[N-])c(I)c3)cc1)N2C (some centres undefined) | 15.1 | 109 | Active | inactive | inactive | Active
